Laboratory results: ChEMBL document CHEMBL2146464, “Structure-activity relationship study of nitrosopyrimidines acting as antifungal agents” (Bioorg Med Chem, 2012)
≈ marks a conversion by molar mass, not a printed value. Calls of active or inactive are those of the source. The rule behind the calls is not given here.

Experiments:
[1] = tested on: Candida albicans; assay: Antifungal activity against Candida albicans ATCC 10231 after 48 hrs by NCCLS broth microdilution method; assay type: functional; details: ATCC 10231, 48 h, read-out: MIC100
How it was run: (§1)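 Yeast MIC by NCCLS M27-A3 broth microdilution in RPMI-1640 buffered to pH 7.0 with MOPS. Twofold dilutions of 250–0.98 µg/mL, final DMSO ≤1%. Inoculum 1–5 × 10³ CFU/mL. Incubated at 30 °C in a moist dark chamber. Read visually at 48 h. MIC100 is the lowest concentration with no visible growth versus drug-free control.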

[2] = tested on: Candida tropicalis; assay: Antifungal activity against Candida tropicalis after 48 hrs by NCCLS broth microdilution method; assay type: functional; details: read-out: MIC100; how it was run: as §1
[3] = tested on: Cryptococcus neoformans; assay: Antifungal activity against Cryptococcus neoformans ATCC 32264 after 48 hrs by NCCLS broth microdilution method; assay type: functional; details: ATCC 32264, 48 h, read-out: MIC100; how it was run: as §1
[4] = tested on: Candida tropicalis; assay: Antifungal activity against Candida tropicalis by microplate reader analysis; assay type: functional
[5] = tested on: Trichophyton rubrum; assay: Antifungal activity against Trichophyton rubrum CCC 110 by NCCLS broth microdilution method; assay type: functional; details: read-out: MIC100
How it was run: (§2)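 MIC by broth microdilution per NCCLS M27-A3/M38-A2 in RPMI-1640 buffered to pH 7.0 with MOPS. Twofold dilutions from 250–0.98 µg/mL, final DMSO ≤1%. Inoculum 1–5 × 10³ CFU/mL. Incubated in a moist dark chamber, 30 °C for Aspergillus and 28–30 °C for dermatophytes. Read visually when control growth allowed. Endpoint is the lowest concentration giving total inhibition of visible growth (MIC100).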

[6] = tested on: Trichophyton mentagrophytes; assay: Antifungal activity against Trichophyton mentagrophytes ATCC 9972 by NCCLS broth microdilution method; assay type: functional; details: read-out: MIC100; how it was run: as §2
[7] = tested on: Candida albicans; assay: Fungicidal activity against Candida albicans ATCC 10231 after 48 hrs by agar plate dilution method; assay type: functional; details: ATCC 10231, 48 h
How it was run: (§3)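 MFC: after the microdilution MIC, material from each clear well was plated onto RPMI-1640 agar buffered with MOPS. Plates incubated at 30 °C and read after 48 h. MFC is the lowest concentration giving total inhibition of visible growth.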

[8] = tested on: Candida tropicalis; assay: Fungicidal activity against Candida tropicalis after 48 hrs by agar plate dilution method; assay type: functional; how it was run: as §3
[9] = tested on: Cryptococcus neoformans; assay: Fungicidal activity against Cryptococcus neoformans ATCC 32264 after 48 hrs by agar plate dilution method; assay type: functional; details: ATCC 32264, 48 h; how it was run: as §3
[10] = tested on: Aspergillus flavus; assay: Antifungal activity against Aspergillus flavus ATCC 9170 at 0.98 to 250 ug/mL by NCCLS broth microdilution method; assay type: functional, organism-based; how it was run: as §2
[11] = tested on: Aspergillus fumigatus; assay: Antifungal activity against Aspergillus fumigatus ATCC 26934 at 0.98 to 250 ug/mL by NCCLS broth microdilution method; assay type: functional, organism-based; how it was run: as §2
[12] = tested on: Aspergillus niger; assay: Antifungal activity against Aspergillus niger ATCC 9029 at 0.98 to 250 ug/mL by NCCLS broth microdilution method; assay type: functional, organism-based; how it was run: as §2
[13] = tested on: Nannizzia gypsea; assay: Antifungal activity against Microsporum gypseum CCC 115 at 0.98 to 250 ug/mL by NCCLS broth microdilution method; assay type: functional, organism-based; how it was run: as §2
[14] = tested on: Trichophyton rubrum; assay: Fungicidal activity against Trichophyton rubrum CCC 110 at 0.98 to 250 ug/mL after 48 hrs by agar plate dilution method; assay type: functional, organism-based
How it was run: (§4)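 Samples from each clear well of the MIC broth microdilution tray were plated onto RPMI-1640 agar buffered with MOPS. That tray had compounds twofold diluted in RPMI (pH 7.0, MOPS) from 250–0.98 µg/mL with inoculum of 1–5 × 10³ CFU/mL, incubated at 28–30 °C for dermatophytes. Plates were incubated at 30 °C and read at 48 h. MFC was taken as the lowest concentration giving total inhibition of visible growth.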

[15] = tested on: Trichophyton mentagrophytes; assay: Fungicidal activity against Trichophyton mentagrophytes ATCC 9972 at 0.98 to 250 ug/mL after 48 hrs by agar plate dilution method; assay type: functional, organism-based; how it was run: as §4
[16] = tested on: Candida albicans; assay: Antifungal activity against Candida albicans ATCC 10231 assessed as growth inhibition at 250 ug/mL after 24 hrs by microplate reader analysis; assay type: functional; details: ATCC 10231, 24 h, read-out: GI
How it was run: (§5)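 96-well RPMI-1640 wells with compound at final 250–0.98 µg/mL (DMSO ≤1%). Inoculum 100 µL, 1–5 × 10³ CFU/mL, 200 µL final. Each well includes growth (DMSO, no compound) and sterility controls. % inhibition = 100 − (CTW−SCW)/(GCW−SCW) × 100, run in duplicate.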

[17] = tested on: Candida tropicalis; assay: Antifungal activity against Candida tropicalis assessed as growth inhibition at 250 ug/mL by microplate reader analysis; assay type: functional; details: read-out: GI
[18] = tested on: Cryptococcus neoformans; assay: Antifungal activity against Cryptococcus neoformans ATCC 32264 assessed as growth inhibition at 250 ug/mL after 48 hrs by microplate reader analysis; assay type: functional; details: ATCC 32264, 48 h, read-out: GI
How it was run: (§6)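 Microplate growth-inhibition assay in RPMI-1640, compound at final 250–0.98 µg/mL (DMSO ≤1%). Inoculum 1–5 × 10³ CFU/mL. Sterility and DMSO growth controls included. Percent inhibition is computed from blank-corrected OD relative to the growth control, tested in duplicate.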

[19] = tested on: Candida albicans; assay: Antifungal activity against Candida albicans ATCC 10231 assessed as growth inhibition at 125 ug/mL after 24 hrs by microplate reader analysis; assay type: functional; details: ATCC 10231, 24 h, read-out: GI; how it was run: as §5
[20] = tested on: Candida tropicalis; assay: Antifungal activity against Candida tropicalis assessed as growth inhibition at 125 ug/mL by microplate reader analysis; assay type: functional; details: read-out: GI
[21] = tested on: Cryptococcus neoformans; assay: Antifungal activity against Cryptococcus neoformans ATCC 32264 assessed as growth inhibition at 125 ug/mL after 48 hrs by microplate reader analysis; assay type: functional; details: ATCC 32264, 48 h, read-out: GI; how it was run: as §6
[22] = tested on: Candida albicans; assay: Antifungal activity against Candida albicans ATCC 10231 assessed as growth inhibition at 62.5 ug/mL after 24 hrs by microplate reader analysis; assay type: functional; details: ATCC 10231, 24 h, read-out: GI; how it was run: as §5
[23] = tested on: Candida tropicalis; assay: Antifungal activity against Candida tropicalis assessed as growth inhibition at 62.5 ug/mL by microplate reader analysis; assay type: functional; details: read-out: GI
[24] = tested on: Cryptococcus neoformans; assay: Antifungal activity against Cryptococcus neoformans ATCC 32264 assessed as growth inhibition at 62.5 ug/mL after 48 hrs by microplate reader analysis; assay type: functional; details: ATCC 32264, 48 h, read-out: GI; how it was run: as §6
[25] = tested on: Candida albicans; assay: Antifungal activity against Candida albicans ATCC 10231 assessed as growth inhibition at 31.25 ug/mL after 24 hrs by microplate reader analysis; assay type: functional; details: ATCC 10231, 24 h, read-out: GI; how it was run: as §5
[26] = tested on: Candida tropicalis; assay: Antifungal activity against Candida tropicalis assessed as growth inhibition at 31.25 ug/mL by microplate reader analysis; assay type: functional; details: read-out: GI
[27] = tested on: Cryptococcus neoformans; assay: Antifungal activity against Cryptococcus neoformans ATCC 32264 assessed as growth inhibition at 31.25 ug/mL after 48 hrs by microplate reader analysis; assay type: functional; details: ATCC 32264, 48 h, read-out: GI; how it was run: as §6
[28] = tested on: Candida albicans; assay: Antifungal activity against Candida albicans ATCC 10231 assessed as growth inhibition at 15.6 ug/mL after 24 hrs by microplate reader analysis; assay type: functional; details: ATCC 10231, 24 h, read-out: GI; how it was run: as §5
[29] = tested on: Candida tropicalis; assay: Antifungal activity against Candida tropicalis assessed as growth inhibition at 15.6 ug/mL by microplate reader analysis; assay type: functional; details: read-out: GI
[30] = tested on: Cryptococcus neoformans; assay: Antifungal activity against Cryptococcus neoformans ATCC 32264 assessed as growth inhibition at 15.6 ug/mL after 48 hrs by microplate reader analysis; assay type: functional; details: ATCC 32264, 48 h, read-out: GI; how it was run: as §6
[31] = tested on: Candida albicans; assay: Antifungal activity against Candida albicans ATCC 10231 assessed as growth inhibition at 7.8 ug/mL after 24 hrs by microplate reader analysis; assay type: functional; details: ATCC 10231, 24 h, read-out: GI; how it was run: as §5
[32] = tested on: Candida tropicalis; assay: Antifungal activity against Candida tropicalis assessed as growth inhibition at 7.8 ug/mL by microplate reader analysis; assay type: functional; details: read-out: GI
[33] = tested on: Cryptococcus neoformans; assay: Antifungal activity against Cryptococcus neoformans ATCC 32264 assessed as growth inhibition at 7.8 ug/mL after 48 hrs by microplate reader analysis; assay type: functional; details: ATCC 32264, 48 h, read-out: GI; how it was run: as §6
[34] = tested on: Candida albicans; assay: Antifungal activity against Candida albicans ATCC 10231 assessed as growth inhibition at 3.9 ug/mL after 24 hrs by microplate reader analysis; assay type: functional; details: ATCC 10231, 24 h, read-out: GI; how it was run: as §5
[35] = tested on: Candida tropicalis; assay: Antifungal activity against Candida tropicalis assessed as growth inhibition at 3.9 ug/mL by microplate reader analysis; assay type: functional; details: read-out: GI
[36] = tested on: Cryptococcus neoformans; assay: Antifungal activity against Cryptococcus neoformans ATCC 32264 assessed as growth inhibition at 3.9 ug/mL after 48 hrs by microplate reader analysis; assay type: functional; details: ATCC 32264, 48 h, read-out: GI; how it was run: as §6
[37] = tested on: Candida albicans; assay: Antifungal activity against Candida albicans ATCC 10231 after 24 hrs by microplate reader analysis; assay type: functional; details: ATCC 10231, 24 h; how it was run: as §5
[38] = Acute toxicity in bony fish assessed as mortality at 35 ug/mL after 96 hrs; details: actinopterygii; read-out: Activity
How it was run: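 Guppy (Poecilia reticulata) acute static exposure: 10 fish per concentration in 2 L wide-mouthed jars holding the test solution. Compounds were added from […] to give the final concentrations. Dead fish were counted and removed every 24 h, with general condition noted; percentage mortality was scored at 96 h. Two experiments, each in triplicate.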

[39] = tested on: Cryptococcus neoformans; assay: Antifungal activity against Cryptococcus neoformans ATCC 32264 after 48 hrs by microplate reader analysis; assay type: functional; details: ATCC 32264, 48 h; how it was run: as §6

CCCCNc1nc(N)nc(OC)c1N=O
MIC [1]: 62.5 µg/mL (≈ 277 µM)
MIC [2]: 62.5 µg/mL (≈ 277 µM)
MIC [3]: 125 µg/mL (≈ 555 µM)
MIC50 [4]: 7.8 µg/mL (≈ 34.6 µM)
MIC [5]: 250 µg/mL (≈ 1110 µM)
MIC [6]: 250 µg/mL (≈ 1110 µM)
MFC [7]: 250 µg/mL (≈ 1110 µM)
MFC [8]: 250 µg/mL (≈ 1110 µM)
MFC [9]: 250 µg/mL (≈ 1110 µM)
Activity [10]: inactive
Activity [11]: inactive
Activity [12]: inactive
Activity [13]: inactive
Activity [14]: inactive
Activity [15]: inactive
inhibition of growth at 250 µg/mL [16]: 100%
inhibition of growth at 250 µg/mL [17]: 100%
inhibition of growth at 250 µg/mL [18]: 100%
inhibition of growth at 125 µg/mL [19]: 100%
inhibition of growth at 125 µg/mL [20]: 100%
inhibition of growth at 125 µg/mL [21]: 100%
inhibition of growth at 62.5 µg/mL [22]: 100%
inhibition of growth at 62.5 µg/mL [23]: 100%
inhibition of growth at 62.5 µg/mL [24]: 85.5%
inhibition of growth at 31.25 µg/mL [25]: 98.2%
inhibition of growth at 31.25 µg/mL [26]: 93.2%
inhibition of growth at 31.25 µg/mL [27]: 75%
inhibition of growth at 15.6 µg/mL [28]: 86.2%
inhibition of growth at 15.6 µg/mL [29]: 85.2%
inhibition of growth at 15.6 µg/mL [30]: 63.1%
inhibition of growth at 7.8 µg/mL [31]: 50.4%
inhibition of growth at 7.8 µg/mL [32]: 57.7%
inhibition of growth at 7.8 µg/mL [33]: 52.4%
inhibition of growth at 3.9 µg/mL [34]: 20%
inhibition of growth at 3.9 µg/mL [35]: 16.3%
inhibition of growth at 3.9 µg/mL [36]: 11.3%
MIC50 [37]: 7.8 µg/mL (≈ 34.6 µM)
mortality at 96 h, 35 ug/mL [38]: 0%
MIC50 [39]: 7.8 µg/mL (≈ 34.6 µM)
